Results as given in ChEMBL document CHEMBL2163190, “Synthesis and evaluation of substituted chroman-4-one and chromone derivatives as sirtuin 2-selective inhibitors” (J Med Chem, 2012).
pIC50: −log10 of the molar value. Activity calls are given as the source filed them. No cut-off for these calls is given here.

Key:
[1] = molecular target: T1, NAD-dependent protein deacetylase sirtuin-2 (Homo sapiens) (UniProt Q8IXJ6); assay: Inhibition of human recombinant GST-tagged SIRT2 preincubated at 200 uM for 5 mins measured after 1 hr by Fluor de Lys-based fluorescence assay
T1 sequence (whole entry): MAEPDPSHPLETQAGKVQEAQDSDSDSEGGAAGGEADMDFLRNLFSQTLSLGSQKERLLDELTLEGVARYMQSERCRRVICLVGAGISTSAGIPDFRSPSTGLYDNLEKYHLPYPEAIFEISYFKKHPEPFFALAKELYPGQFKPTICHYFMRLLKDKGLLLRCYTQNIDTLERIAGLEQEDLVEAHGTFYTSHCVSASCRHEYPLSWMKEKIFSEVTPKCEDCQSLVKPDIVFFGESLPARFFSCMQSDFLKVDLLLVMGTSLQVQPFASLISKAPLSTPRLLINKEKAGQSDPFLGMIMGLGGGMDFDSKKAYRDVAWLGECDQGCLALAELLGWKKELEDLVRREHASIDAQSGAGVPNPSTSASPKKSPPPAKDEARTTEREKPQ
How it was run: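 GST-SIRT2 assay with Fluor de Lys KI179 substrate at 0.7 Km (Km 198 μM) and NAD+ at 0.9 Km (Km 547 μM), in HDAC buffer with 1 mg/mL BSA. Substrate, NAD+ and compound (200 μM, DMSO) were preincubated 5 min at RT, then enzyme added for 1 h at 37 °C. Developer plus nicotinamide (2 mM) was added for 45 min at 37 °C. Read at ex 355/em 460 nm; n = 3, SD.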

[2] = molecular target: T2, NAD-dependent protein deacetylase sirtuin-3, mitochondrial (Homo sapiens) (UniProt Q9NTG7); assay: Inhibition of recombinant His-tagged SIRT3 preincubated at 200 uM for 5 mins measured after 1hr by Fluor de Lys-based fluorescence assay
T2 sequence (whole entry): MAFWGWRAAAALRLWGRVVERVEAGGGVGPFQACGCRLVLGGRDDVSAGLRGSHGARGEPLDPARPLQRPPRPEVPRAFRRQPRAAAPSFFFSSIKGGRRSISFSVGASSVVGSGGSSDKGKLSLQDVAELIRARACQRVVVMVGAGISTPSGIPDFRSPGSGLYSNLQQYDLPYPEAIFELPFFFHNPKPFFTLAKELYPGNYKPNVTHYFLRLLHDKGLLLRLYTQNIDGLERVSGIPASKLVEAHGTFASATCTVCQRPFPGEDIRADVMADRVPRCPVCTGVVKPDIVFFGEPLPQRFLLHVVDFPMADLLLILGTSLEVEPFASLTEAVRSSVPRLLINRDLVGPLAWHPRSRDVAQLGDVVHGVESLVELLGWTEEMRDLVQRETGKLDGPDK
How it was run: (§1)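 Fluor de Lys assay with compound at 200 μM in DMSO. […] Substrate was used at 0.7 Km and NAD+ at 0.9 Km. Preincubated 5 min at RT, then enzyme for 1 h at 37 °C, then developer/nicotinamide for 45 min at 37 °C. Read at ex 355/em 460 nm.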

[3] = molecular target: T3, NAD-dependent protein deacetylase sirtuin-2 (Homo sapiens, UniProt Q8IXJ6); assay: Inhibition of human recombinant GST-tagged SIRT2 preincubated for 5 mins measured after 1 hr by Fluor de Lys-based fluorescence assay
T3 sequence (Q8IXJ6 whole entry): T1 sequence (whole entry)
How it was run: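 Fluorogenic GST-SIRT2 assay using KI179 at 0.7 Km and NAD+ at 0.9 Km, in BSA-supplemented HDAC buffer. Compound, substrate and NAD+ were preincubated 5 min at RT, then enzyme added for 1 h at 37 °C, followed by developer/nicotinamide for 45 min at 37 °C. Fluorescence read at 355/460 nm.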

[4] = molecular target: T4, NAD-dependent protein deacetylase sirtuin-1 (Homo sapiens) (UniProt Q96EB6); assay: Inhibition of recombinant GST-tagged SIRT1 preincubated at 200 uM for 5 mins measured after 1hr by Fluor de Lys-based fluorescence assay; how it was run: as §1
T4 sequence (whole entry): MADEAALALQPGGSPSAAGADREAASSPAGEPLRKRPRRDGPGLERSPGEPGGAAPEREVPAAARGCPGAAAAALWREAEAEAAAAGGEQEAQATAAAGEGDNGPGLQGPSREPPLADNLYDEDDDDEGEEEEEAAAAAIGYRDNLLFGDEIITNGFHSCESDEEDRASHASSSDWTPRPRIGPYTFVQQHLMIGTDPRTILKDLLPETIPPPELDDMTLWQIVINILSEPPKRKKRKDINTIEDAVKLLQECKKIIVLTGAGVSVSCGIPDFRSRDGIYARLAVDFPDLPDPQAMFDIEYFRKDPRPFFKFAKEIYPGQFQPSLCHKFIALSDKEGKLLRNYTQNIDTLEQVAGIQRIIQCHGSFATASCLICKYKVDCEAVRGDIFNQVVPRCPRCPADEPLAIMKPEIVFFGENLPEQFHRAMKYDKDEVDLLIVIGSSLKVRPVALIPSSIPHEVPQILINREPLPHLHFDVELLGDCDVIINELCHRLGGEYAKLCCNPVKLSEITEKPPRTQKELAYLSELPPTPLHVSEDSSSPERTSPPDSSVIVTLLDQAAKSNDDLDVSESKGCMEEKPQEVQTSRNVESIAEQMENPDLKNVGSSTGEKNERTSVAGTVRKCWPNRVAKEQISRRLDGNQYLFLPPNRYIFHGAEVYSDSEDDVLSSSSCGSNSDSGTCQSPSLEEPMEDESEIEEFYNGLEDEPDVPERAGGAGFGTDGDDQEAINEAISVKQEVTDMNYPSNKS

[5] = molecular target: T1, NAD-dependent protein deacetylase sirtuin-2 (Homo sapiens); assay: Inhibition of human SIRT2 assessed as inhibition of deacetylation of rat stem cell acetylated alpha-tubulin at 200 uM after 30 to 60 mins by Western blot analysis
How it was run: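 Acetylated α-tubulin (0.5 μg) isolated from rat stem cells was incubated with recombinant GST-SIRT2, NAD+ (500 μM) and compound (200 μM final, DMSO vehicle) in SIRT assay buffer for 30 or 60 min at 37 °C. Samples were resolved on 10% SDS-PAGE and blotted to nitrocellulose. Probed with anti-acetylated tubulin mAb 6-11B-1 (1:8000, 2 h, RT), then HRP anti-mouse secondary (1:50000, 2 h).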

[6] = molecular target: T1, NAD-dependent protein deacetylase sirtuin-2 (Homo sapiens); assay: Inhibition of SIRT2 using RSTGGK(Ac)APRKQ as substrate assessed as inhibition of [14C]nicotinamide release at 200 uM after 1h by TLC
How it was run: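 Recombinant GST-SIRT2 started the reaction with [carbonyl-14C]NAD+ (43.2 nCi) and acetylated peptide RSTGGK(Ac)APRKQ (196 μM). Buffer was HDAC assay buffer plus 1 mg/mL BSA, with compound at 200 μM final in DMSO. Incubated 1 h at 37 °C. The whole mixture was run on silica TLC in ethanol/2.5 M ammonium acetate (80:20), exposed overnight to X-ray film, and [14C]nicotinamide quantified by densitometry.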

inhibition [1] [%] | inhibition [2] [%] | pIC50 [3] | inhibition [4] [%] | inhibition [5] | inhibition [6] [%] | SMILES
55 | – | – | – | – | – | CCCCCC1CC(=O)c2cc(Cl)ccc2O1 (racemic)
27 | – | – | – | – | – | Cc1ccc(S(=O)(=O)n2cc(CCC3CC(=O)c4cc(Cl)cc(Br)c4O3)c3ccccc32)cc1 (racemic)
58 | – | – | – | – | – | CCCCCC1CC(=O)c2cc([N+](=O)[O-])ccc2O1 (racemic)
82 | < 10 | 5.26 | < 10 | – | – | CCCCCc1cc(=O)c2cc(Cl)cc(Br)c2o1
30 | – | – | – | – | – | CCCCCC1CC(=O)c2cc(F)cc(F)c2O1 (racemic)
20 | – | – | – | – | – | CCCCCC1CC(=O)c2cc(OC)ccc2O1 (racemic)
38 | – | – | – | – | – | CCCCCC1CCc2cc(Cl)cc(Br)c2O1 (centres undefined)
28 | – | – | – | – | – | CCCCCC1CC(=O)c2cccc(Br)c2O1 (racemic)
88 | < 10 | 5.37 | < 10 | Active | 66 | CCCCCC1CC(=O)c2cc(Cl)cc(Br)c2O1 (racemic)
70 | < 10 | 5.35 | < 10 | – | – | CCCCC[C@@H]1CC(=O)c2cc(Cl)cc(Br)c2O1
38 | – | – | – | – | – | CCCCCC1C=Cc2cc(Cl)cc(Br)c2O1 (centres undefined)
91 | < 10 | 5.82 | < 10 | – | – | CCCCC[C@H]1CC(=O)c2cc(Cl)cc(Br)c2O1
18 | – | – | – | – | – | CCCCCC1CC(=O)c2ccc(F)cc2O1 (racemic)
20 | – | – | – | – | – | O=c1cc(-c2ccccc2)oc2c(Br)cc(Cl)cc12
92 | < 10 | 5.82 | < 10 | – | – | CCCCCC1CC(=O)c2cc(Br)cc(Br)c2O1 (racemic)
81 | 16 | 5.17 | < 10 | – | – | O=C1CC(CCc2ccccc2)Oc2c(Br)cc(Cl)cc21 (racemic)
76 | < 10 | 4.97 | < 10 | – | – | CCCC1CC(=O)c2cc(Cl)cc(Br)c2O1 (racemic)
31 | – | – | – | – | – | CCCCCC1CC(O)c2cc(Cl)cc(Br)c2O1 (mixture of isomers)
83 | < 10 | 5.21 | < 10 | – | – | CCCCCC1CC(=O)c2cc(C)cc(C)c2O1 (racemic)
4.9 | – | – | – | – | – | CCCCCC1CC(=O)c2ccccc2O1 (racemic)
53 | – | – | – | – | – | O=C1CC(CCc2c[nH]c3ccccc23)Oc2c(Br)cc(Cl)cc21 (racemic)
52 | – | – | – | – | – | CC(C)C1CC(=O)c2cc(Cl)cc(Br)c2O1 (racemic)
57 | – | – | – | – | – | CCCCCCCC1CC(=O)c2cc(Cl)cc(Br)c2O1 (racemic)
